Data taken from ChEMBL document CHEMBL1137580, “Synthesis, potency, and in vivo profiles of quinoline containing histamine H3 receptor inverse agonists” (J Med Chem, 2007).
Values after ≈ are worked out from the molar mass of the structure shown. Active and inactive are the calls of the source. The calls are words filed in the database; no cut-off is given here.

Tests used:
[1] = Protein binding in monkey plasma; assay type: ADME, cell-free, Macaca mulatta; details: rhesus monkey, read-out: PPB (converted)
[2] = Protein binding in rat plasma; assay type: ADME, cell-free; details: read-out: PPB (converted)
[3] = Ratio of drug level in brain to blood in rat at 1 mg/kg, iv; assay type: ADME, organism-based; set-up: dose 1 mg/kg, route intravenous
In short: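 Rats given 1 mg/kg i.v.; brain and plasma concentrations measured 1 h after dosing by HPLC-MS, and the brain-to-plasma ratio was taken from these; n ≥ 3 animals.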

[4] = Half life in rat at 1 mg/kg, iv; assay type: ADME, organism-based; set-up: dose 1 mg/kg, route intravenous; details: in vivo
Rattus norvegicus [5] = experiment: Volume of distribution in rat at 1 mg/kg, iv; assay type: ADME, organism-based; set-up: dose 1 mg/kg, route intravenous; details: in vivo
[6] = Clearance in rat at 1 mg/kg, iv; assay type: ADME, organism-based; set-up: dose 1 mg/kg, route intravenous; details: in vivo
[7] = Oral bioavailability in rat at 1 mg/kg; assay type: ADME, organism-based; details: in vivo
In short: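 Oral dosing in rats at 1 mg/kg, n = 3 animals; F (%) given as mean, SEM <20% of mean unless stated.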

Brain [8] = experiment: Drug level in mouse brain at 1 mg/kg, ip; assay type: ADME, organism-based; set-up: dose 1 mg/kg, route intraperitoneal; details: in vivo
In short: (§1)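 Mice dosed i.p. at 1 mg/kg; brain and blood sampled 1 h after dosing, concentrations by HPLC-MS; n ≥ 3, SEM <11% of mean unless stated.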

[9] = Ratio of drug level in brain to blood in mouse at 1 mg/kg, ip; assay type: ADME, organism-based; set-up: dose 1 mg/kg, route intraperitoneal; in short: as §1
Brain [10] = experiment: Drug level in rat brain at 1 mg/kg, iv; assay type: ADME, organism-based; set-up: dose 1 mg/kg, route intravenous; details: in vivo
In short: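 Rats dosed i.v. at 1 mg/kg; brain concentration measured 1 h post-dose by HPLC-MS; n ≥ 3, SEM <11% of mean unless stated.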

[11] = Protein binding in dog plasma; assay type: ADME, cell-free, Canis lupus familiaris; details: read-out: PPB (converted)
Rattus norvegicus [12] = experiment: Memory enhancing effect in ip dosed adult rat by social recognition memory method; assay type: functional, organism-based
In short: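 Adult rat explores a juvenile 5 min, separated 2 h, re-exposed 5 min; compound or saline i.p. right after first exposure; investigation ratio (second/first time); ciproxifan 1 mg/kg standard; n ≥ 12, Dunnett's post hoc, P < 0.05; efficacious doses in mg/kg.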

Rattus norvegicus [13] = experiment: Memory enhancing effect in ip dosed adult rat by five trial inhibitory avoidance method; assay type: functional, organism-based
Rattus norvegicus [14] = experiment: Memory enhancing effect in ip dosed rat by five trial inhibitory avoidance method at 3 mg/kg; assay type: functional, organism-based; set-up: dose 3 mg/kg
Plasma [15] = experiment: Drug level in rat plasma at 0.3 mg/kg; assay type: ADME, organism-based; set-up: dose 0.3 mg/kg; details: in vivo
L-type calcium channel = L-type calcium channel (Homo sapiens, UniProt O60840+Q01668+Q13698+Q13936); experiment: Inhibition of human L-type calcium channel at 10 uM
[16] = molecular target: T1, Muscarinic acetylcholine receptor M4 (Homo sapiens) (UniProt P08173); experiment: Inhibition of human muscarinic M4 receptor at 10 uM
T1 sequence (whole entry): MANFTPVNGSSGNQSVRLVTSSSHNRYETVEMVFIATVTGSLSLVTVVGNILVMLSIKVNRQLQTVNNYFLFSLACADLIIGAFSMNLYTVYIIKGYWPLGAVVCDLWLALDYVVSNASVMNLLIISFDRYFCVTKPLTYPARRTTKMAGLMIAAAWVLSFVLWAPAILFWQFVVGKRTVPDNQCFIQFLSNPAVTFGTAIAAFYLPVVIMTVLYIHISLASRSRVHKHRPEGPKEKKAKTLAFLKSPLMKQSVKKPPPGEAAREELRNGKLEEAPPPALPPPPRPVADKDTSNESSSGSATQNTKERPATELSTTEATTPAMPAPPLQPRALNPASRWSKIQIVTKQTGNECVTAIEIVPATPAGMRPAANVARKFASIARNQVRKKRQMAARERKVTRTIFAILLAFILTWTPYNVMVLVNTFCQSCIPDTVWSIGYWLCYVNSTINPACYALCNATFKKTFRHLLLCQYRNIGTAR

[17] = molecular target: T2, Adenosine receptor A3 (Homo sapiens) (UniProt P0DMS8); experiment: Inhibition of human adenosine A3 receptor at 10 uM
T2 sequence (whole entry): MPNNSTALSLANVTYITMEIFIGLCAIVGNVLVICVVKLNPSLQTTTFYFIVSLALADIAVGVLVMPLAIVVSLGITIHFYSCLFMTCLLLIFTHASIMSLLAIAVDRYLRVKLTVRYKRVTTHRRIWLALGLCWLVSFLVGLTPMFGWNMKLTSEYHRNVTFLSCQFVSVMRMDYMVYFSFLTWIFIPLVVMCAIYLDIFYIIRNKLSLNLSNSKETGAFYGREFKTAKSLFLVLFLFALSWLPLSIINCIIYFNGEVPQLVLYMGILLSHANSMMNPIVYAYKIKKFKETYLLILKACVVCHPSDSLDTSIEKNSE

Homo sapiens = species: Homo sapiens; experiment: Inhibition of human sigma receptor at 10 uM
Cytochrome P450 1A2 = molecular target: T3, Cytochrome P450 1A2 (Homo sapiens, UniProt P05177); experiment: Inhibition of CYP1A2 at 10 to 20 uM; assay type: ADME
T3 sequence (P05177 whole entry): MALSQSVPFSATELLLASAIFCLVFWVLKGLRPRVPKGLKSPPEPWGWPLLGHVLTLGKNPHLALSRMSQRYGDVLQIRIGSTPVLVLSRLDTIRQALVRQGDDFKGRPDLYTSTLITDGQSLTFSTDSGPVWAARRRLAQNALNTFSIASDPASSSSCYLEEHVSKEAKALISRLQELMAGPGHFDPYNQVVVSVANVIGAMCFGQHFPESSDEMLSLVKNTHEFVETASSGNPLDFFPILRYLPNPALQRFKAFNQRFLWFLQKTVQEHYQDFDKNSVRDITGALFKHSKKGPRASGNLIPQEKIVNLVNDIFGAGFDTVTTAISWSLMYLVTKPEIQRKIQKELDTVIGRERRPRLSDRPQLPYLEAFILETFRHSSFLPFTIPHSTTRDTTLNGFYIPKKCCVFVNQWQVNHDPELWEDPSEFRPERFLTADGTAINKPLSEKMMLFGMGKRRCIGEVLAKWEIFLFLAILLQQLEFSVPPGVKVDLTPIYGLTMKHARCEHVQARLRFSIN

Cytochrome P450 2A6 = molecular target: T4, Cytochrome P450 2A6 (Homo sapiens, UniProt P11509); experiment: Inhibition of CYP2A6 at 10 to 20 uM; assay type: ADME
T4 sequence (P11509 whole entry): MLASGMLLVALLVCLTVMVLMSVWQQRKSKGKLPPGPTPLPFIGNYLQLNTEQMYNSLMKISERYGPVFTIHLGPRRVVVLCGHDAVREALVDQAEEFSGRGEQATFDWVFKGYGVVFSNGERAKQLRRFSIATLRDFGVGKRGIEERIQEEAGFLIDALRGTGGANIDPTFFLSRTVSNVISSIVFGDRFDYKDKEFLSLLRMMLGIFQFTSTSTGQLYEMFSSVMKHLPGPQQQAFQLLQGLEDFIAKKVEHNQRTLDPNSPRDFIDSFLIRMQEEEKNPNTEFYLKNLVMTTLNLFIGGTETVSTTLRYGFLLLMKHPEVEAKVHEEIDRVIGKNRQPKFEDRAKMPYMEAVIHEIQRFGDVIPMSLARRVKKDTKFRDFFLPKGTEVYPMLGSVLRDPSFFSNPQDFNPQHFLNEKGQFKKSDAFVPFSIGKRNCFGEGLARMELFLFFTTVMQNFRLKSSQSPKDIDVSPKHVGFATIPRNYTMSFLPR

Cytochrome P450 2C19 = Cytochrome P450 2C19 (Homo sapiens, UniProt P33261); experiment: Inhibition of CYP2C19 at 10 to 20 uM; assay type: ADME
Sequence of Cytochrome P450 2C19 (P33261 whole entry): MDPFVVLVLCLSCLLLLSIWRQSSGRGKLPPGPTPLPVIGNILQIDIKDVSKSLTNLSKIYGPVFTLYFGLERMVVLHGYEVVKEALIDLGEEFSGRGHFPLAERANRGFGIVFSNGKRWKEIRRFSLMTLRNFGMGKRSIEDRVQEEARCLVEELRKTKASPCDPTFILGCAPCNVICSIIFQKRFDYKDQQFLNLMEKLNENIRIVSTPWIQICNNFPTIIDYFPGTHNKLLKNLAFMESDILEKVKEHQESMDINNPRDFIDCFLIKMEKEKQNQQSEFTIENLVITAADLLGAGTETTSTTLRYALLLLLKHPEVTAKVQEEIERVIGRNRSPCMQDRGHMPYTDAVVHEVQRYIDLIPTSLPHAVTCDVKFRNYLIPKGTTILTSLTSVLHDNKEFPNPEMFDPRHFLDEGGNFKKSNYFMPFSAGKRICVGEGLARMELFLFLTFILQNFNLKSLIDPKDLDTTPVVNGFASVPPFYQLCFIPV

Cytochrome P450 2C9 = Cytochrome P450 2C9 (Homo sapiens, UniProt P11712); experiment: Inhibition of CYP2C9 at 10 to 20 uM; assay type: ADME
Sequence of Cytochrome P450 2C9 (P11712 whole entry): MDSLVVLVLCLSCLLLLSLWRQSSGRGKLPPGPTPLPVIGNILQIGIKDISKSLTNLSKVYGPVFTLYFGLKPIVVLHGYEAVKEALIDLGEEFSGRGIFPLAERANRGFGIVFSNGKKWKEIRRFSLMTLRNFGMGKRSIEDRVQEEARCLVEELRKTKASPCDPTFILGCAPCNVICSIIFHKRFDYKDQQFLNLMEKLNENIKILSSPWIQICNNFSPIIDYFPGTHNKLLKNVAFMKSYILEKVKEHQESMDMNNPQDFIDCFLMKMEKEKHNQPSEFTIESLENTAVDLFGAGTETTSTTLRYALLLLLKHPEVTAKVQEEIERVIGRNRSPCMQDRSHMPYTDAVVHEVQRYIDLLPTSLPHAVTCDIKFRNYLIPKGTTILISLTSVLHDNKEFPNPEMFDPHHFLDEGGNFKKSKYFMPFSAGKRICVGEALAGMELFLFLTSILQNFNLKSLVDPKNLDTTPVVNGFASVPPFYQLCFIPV

Cytochrome P450 2D6 = Cytochrome P450 2D6 (Homo sapiens, UniProt P10635); experiment: Inhibition of CYP2D6 at 10 to 20 uM; assay type: ADME
Sequence of Cytochrome P450 2D6 (P10635 whole entry): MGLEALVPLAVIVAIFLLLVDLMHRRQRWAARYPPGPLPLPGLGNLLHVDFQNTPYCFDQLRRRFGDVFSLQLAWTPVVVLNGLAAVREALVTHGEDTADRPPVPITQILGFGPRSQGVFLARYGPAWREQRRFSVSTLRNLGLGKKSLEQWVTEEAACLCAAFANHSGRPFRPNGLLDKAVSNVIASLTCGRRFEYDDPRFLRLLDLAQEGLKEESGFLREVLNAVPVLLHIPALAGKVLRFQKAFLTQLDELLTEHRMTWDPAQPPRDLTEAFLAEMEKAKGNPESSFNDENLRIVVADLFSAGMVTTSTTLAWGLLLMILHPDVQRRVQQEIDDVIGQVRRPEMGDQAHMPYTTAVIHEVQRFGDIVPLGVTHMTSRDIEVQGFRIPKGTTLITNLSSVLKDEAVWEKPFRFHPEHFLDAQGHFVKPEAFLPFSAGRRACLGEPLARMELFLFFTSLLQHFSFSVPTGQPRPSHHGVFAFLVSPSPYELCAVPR

Cytochrome P450 2E1 = Cytochrome P450 2E1 (Homo sapiens, UniProt P05181); experiment: Inhibition of CYP2E1 at 10 to 20 uM; assay type: ADME
Sequence of Cytochrome P450 2E1 (P05181 whole entry): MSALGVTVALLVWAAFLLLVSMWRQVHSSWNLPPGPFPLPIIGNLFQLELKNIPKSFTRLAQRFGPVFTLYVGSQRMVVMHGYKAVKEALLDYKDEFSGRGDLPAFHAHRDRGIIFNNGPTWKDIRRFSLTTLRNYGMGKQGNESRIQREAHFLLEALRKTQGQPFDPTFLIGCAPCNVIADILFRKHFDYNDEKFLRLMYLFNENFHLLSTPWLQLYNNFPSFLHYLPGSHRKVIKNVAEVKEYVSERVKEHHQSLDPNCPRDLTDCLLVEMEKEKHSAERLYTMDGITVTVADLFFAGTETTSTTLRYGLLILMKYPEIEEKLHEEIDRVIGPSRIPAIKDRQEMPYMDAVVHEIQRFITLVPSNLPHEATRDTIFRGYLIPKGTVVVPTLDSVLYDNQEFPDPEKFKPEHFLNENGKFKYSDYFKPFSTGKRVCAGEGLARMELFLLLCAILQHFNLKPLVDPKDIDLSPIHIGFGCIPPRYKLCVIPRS

Cytochrome P450 3A4 = Cytochrome P450 3A4 (Homo sapiens, UniProt P08684); experiment: Inhibition of CYP3A4 at 10 to 20 uM; assay type: ADME
Sequence of Cytochrome P450 3A4 (P08684 whole entry): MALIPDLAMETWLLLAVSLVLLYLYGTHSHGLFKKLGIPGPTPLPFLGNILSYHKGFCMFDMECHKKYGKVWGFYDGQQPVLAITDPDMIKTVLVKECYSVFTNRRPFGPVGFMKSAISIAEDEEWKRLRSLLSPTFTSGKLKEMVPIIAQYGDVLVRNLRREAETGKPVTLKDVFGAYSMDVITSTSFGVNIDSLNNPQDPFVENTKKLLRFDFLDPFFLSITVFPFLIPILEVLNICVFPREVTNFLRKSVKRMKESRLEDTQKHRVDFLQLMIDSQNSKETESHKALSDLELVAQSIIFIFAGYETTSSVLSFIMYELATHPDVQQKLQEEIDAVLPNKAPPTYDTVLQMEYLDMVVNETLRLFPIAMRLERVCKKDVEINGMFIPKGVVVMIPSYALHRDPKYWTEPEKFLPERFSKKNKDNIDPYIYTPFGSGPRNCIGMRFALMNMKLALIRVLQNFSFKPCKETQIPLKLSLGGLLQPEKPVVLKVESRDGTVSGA

[18] = Bioavailability in dog; assay type: ADME, organism-based, Canis lupus familiaris; details: in vivo
[19] = Solubility in water at pH 7; assay type: physicochemical
[20] = Photostability of the UV light irradiated compound; assay type: ADME
Rattus norvegicus [21] = experiment: CNS toxicity assessed as hypoactivity in rat at 9.4 mg/kg; assay type: organism-based; set-up: dose 9.4 mg/kg; details: in vivo
Rattus norvegicus [22] = experiment: CNS toxicity assessed as piloerection in rat at 9.4 mg/kg; assay type: organism-based; set-up: dose 9.4 mg/kg; details: in vivo
Rattus norvegicus [23] = experiment: CNS toxicity assessed as hypoactivity in rat at 2.8 mg/kg; assay type: organism-based; set-up: dose 2.8 mg/kg; details: in vivo
Rattus norvegicus [24] = experiment: CNS toxicity assessed as piloerection in rat at 2.8 mg/kg; assay type: organism-based; set-up: dose 2.8 mg/kg; details: in vivo
Plasma [25] = experiment: Drug level in rat plasma at 0.1 mg/kg; assay type: ADME, organism-based; set-up: dose 0.1 mg/kg; details: in vivo

Structure (SMILES)	fraction unbound [1]	fraction unbound [2]	Kp [3]	half-life [4]	Vbeta (Rattus norvegicus [5])	clearance [6]	bioavailability [7]	Drug uptake (Brain [8])	Kp [9]	Drug uptake (Brain [10])	fraction unbound [11]	Activity (Rattus norvegicus [12])	Activity (Rattus norvegicus [13])	Activity (Rattus norvegicus [14])	other results
Cc1cc2ncc(-c3ccc4cc(CCN5CCC[C@H]5C)ccc4n3)c(C)n2n1	0.45	0.3	1.6	5.3 h	6.3 L/kg	14 mL/min/kg	90%	174 ng/g	1.5	440 ng/g	0.4	Active	Active	Active	Cp (Plasma [15]): 19.2 ng/mL; inhibition at 10 µM (L-type calcium channel): 63%; inhibition [16]: 74%; inhibition [17]: 69%; inhibition (Homo sapiens): 96%; Activity (Cytochrome P450 1A2): Not Active; Activity (Cytochrome P450 2A6): Not Active; Activity (Cytochrome P450 2C19): Not Active; Activity (Cytochrome P450 2C9): Not Active; Activity (Cytochrome P450 2D6): Not Active; Activity (Cytochrome P450 2E1): Not Active; Activity (Cytochrome P450 3A4): Not Active; bioavailability [18]: 72%; solubility [19]: 8.7 mg/mL (≈ 22.6 mM); Activity [20]: Not Active; Activity (Rattus norvegicus [21]): Toxic; Activity (Rattus norvegicus [22]): Toxic; Activity (Rattus norvegicus [23]): Non-toxic; Activity (Rattus norvegicus [24]): Non-toxic
CCOc1ccc(-n2ncc(-c3ccc4cc(CCN5CCC[C@H]5C)ccc4n3)c2C)nn1	0.21	0.11	–	8.3 h	7.4 L/kg	8.83 mL/min/kg	70%	3242 ng/g	42	–	–	Active	Active	Active	–
Cc1nc(N2CCCC2)ncc1-c1ccc2cc(CCN3CCC[C@H]3C)ccc2n1	–	–	–	4 h	8.5 L/kg	24.2 mL/min/kg	98%	718 ng/g	16	–	–	Active	–	–	–
Cc1c(-c2ccc3cc(CCN4CCC[C@H]4C)ccc3n2)cnn1-c1ccccn1	–	–	–	2.4 h	4.1 L/kg	19.7 mL/min/kg	75%	1659 ng/g	23	–	–	–	–	–	–
Cc1nc2ncccc2cc1-c1ccc2cc(CCN3CCC[C@H]3C)ccc2n1	0.5	0.39	0.4	2 h	9.2 L/kg	42.3 mL/min/kg	30%	–	–	50 ng/g	0.57	Active	–	–	–
O=C(c1ccc(OCCCc2c[nH]cn2)cc1)C1CC1	–	–	–	–	–	–	–	–	–	–	–	Active	–	–	–
Cc1nn(C)cc1-c1ccc2cc(CCN3CCC[C@H]3C)ccc2n1	0.5	0.38	1.8	1.7 h	9 L/kg	61.7 mL/min/kg	58%	–	–	425 ng/g	0.42	Active	Active	Active	Cp (Plasma [25]): 2.5 ng/mL; inhibition (Homo sapiens): 86%; Activity (Cytochrome P450 1A2): Not Active; Activity (Cytochrome P450 2A6): Not Active; Activity (Cytochrome P450 2C19): Not Active; Activity (Cytochrome P450 2C9): Not Active; Activity (Cytochrome P450 2D6): Not Active; Activity (Cytochrome P450 2E1): Not Active; Activity (Cytochrome P450 3A4): Not Active; bioavailability [18]: 77%; solubility [19]: 21 mg/mL (≈ 62.8 mM); Activity [20]: Not Active; Activity (Rattus norvegicus [21]): Toxic; Activity (Rattus norvegicus [23]): Non-toxic
C[C@@H]1CCCN1CCc1cc2cc(-c3ccc(C#N)cc3)ccc2o1	0.06	0.06	–	–	11.6 L/kg	25 mL/min/kg	–	1728 ng/g	–	3082 ng/g	0.09	–	–	–	–
